This is an account of results in PMC3246390 (Organic & biomolecular chemistry, 2011).

Entries after “also recorded” stand apart in the source; their conditions may differ. Like-named read-outs stand apart in the source and are kept apart here.

The target in assay [1] is T1, mouse Vα14Vβ8.2 NKT TCR (glycolipid presented by mouse CD1d) (Mus musculus, UniProt P11609).
T1 sequence (P11609 19-297): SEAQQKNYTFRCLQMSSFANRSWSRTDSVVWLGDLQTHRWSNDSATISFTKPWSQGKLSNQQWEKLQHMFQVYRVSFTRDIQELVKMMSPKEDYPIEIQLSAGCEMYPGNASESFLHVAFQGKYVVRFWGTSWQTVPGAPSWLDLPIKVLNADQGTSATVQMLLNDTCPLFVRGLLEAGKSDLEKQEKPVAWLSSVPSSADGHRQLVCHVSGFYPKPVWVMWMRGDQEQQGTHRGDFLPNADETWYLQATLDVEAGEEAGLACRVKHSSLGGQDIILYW
T1 sequence (P01887 21-119 partner): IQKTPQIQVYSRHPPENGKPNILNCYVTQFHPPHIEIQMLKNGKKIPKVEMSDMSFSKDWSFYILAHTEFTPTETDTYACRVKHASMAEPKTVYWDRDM
T1 sequence (P01849 1-110 partner): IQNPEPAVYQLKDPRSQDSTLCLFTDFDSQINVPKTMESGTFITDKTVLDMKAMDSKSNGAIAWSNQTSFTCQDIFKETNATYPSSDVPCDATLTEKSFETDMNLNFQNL
It is filed as binding. Particulars: for Kass / Kdiss: Langmuir 1:1 model; for Kdiss: TCR dissociation from mouse CD1d-glycolipid complex.

Assay [2] relates to mice. Particulars: cited from earlier work.
Assay [3] relates to mice. Type of assay: in vivo. Particulars: 5 µg intraperitoneal; for cytokine secretion (INF-γ and IL-4): IL-4 at 4h and INF-γ at 16h. A digest of the protocol:
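Each mouse received an intraperitoneal injection of 5 µg glycolipid (6"-modified α-GalCer analogues, galacturonic acid and α-d-fucopyranosyl types). Serum IL-4 was measured at 4 h and serum INF-γ at 16 h after injection.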

For assay [4], the system named is mice. Particulars: i.v. administration; cited from earlier work.
For assay [5], the system named is lung and breast cancer in mice. Particulars: lung and breast cancer (GSL-1’: mice bearing lung cancer, equal doses); cited from earlier work.
Setting [6] is: SPR, TCR binding to mouse CD1d-glycolipid complex.
Where [7] appears, read: read-out: KD(Kdiss/Kass), SPR, TCR binding to mouse CD1d-glycolipid complex.

With “1-O-(6-deoxy-α-D-galactopyranosyl)-2-hexacosylamino-octadecane-1,3,4-triol [compound 4]”, the Kass in assay [1] (setting [6]) was 80000 ± 3000 M⁻¹ s⁻¹. Further, the Kdiss in assay [1] (SPR) was 0.00526 ± 0.00029 s⁻¹. Also, in assay [1] (setting [7]), the Kd amounted to 64.8 ± 6 nM. The “IFN-γ induction compared to α-GalCer” value in the assay with mice [2] is “superior to α-GalCer”.

For the compound “1-O-(6-deoxy-α-D-galactopyranosyl)-2-hexacosylamino-octadecane-1,3,4-triol [compound 12]”, the Kass in assay [1] (setting [6]) came to 100000 ± 20000 M⁻¹ s⁻¹. For the same compound, in assay [1] (SPR), the Kdiss was 0.00648 ± 0.0018 s⁻¹. In addition, the Kd in assay [1] (setting [7]) worked out at 74.4 ± 25 nM. Also, the “cytokine secretion (INF-γ and IL-4)” value with mice [3] (serum) is recorded as “weak cytokine secretion; also recorded: low cytokine release”.

Compound “1-O-(α-D-galactopyranosyluronate)-2-hexacosylamino-octadecane-1,3,4-triol [compound 13]” yielded a Kass in assay [1] (setting [6]) of 100000 ± 9000 M⁻¹ s⁻¹. The Kd in assay [1] (setting [7]) amounted to 165 ± 38.3 nM. Further, the “cytokine secretion (INF-γ and IL-4)” value with mice [3] (serum) is given as “minor cytokine secretion”. Besides, the “secretion of INF-γ compared to α-GalCer” value in the assay with mice [4] is reported as “drastically lower secretion of INF-γ”. The “efficacy towards cancer compared to α-GalCer” value in assay [5] is “more effective”.

Take `CCCCCCCCCCCCCCCCCCCCCCCCCC(=O)N[C@@H](CO[C@H]1O[C@H](CO)[C@H](O)[C@H](O)[C@H]1O)[C@H](O)[C@H](O)CCCCCCCCCCCCCC` [KRN7000 (1), α-galactosylceramide, reference compound]: the Kd in assay [1] worked out at 11.2 ± 0.2 nM. In assay [1] (read-out: Kass), the kon is 130000 M⁻¹ s⁻¹. The koff in assay [1] (read-out: Kdiss) came to 0.00145 s⁻¹.

As for `CCCCCCCCCCCCCCC(O)C(O)C(CO[C@H]1O[C@H](C(=O)O)[C@H](O)[C@H](O)[C@H]1O)NC(=O)CCCCCc1ccccc1` (stereo partly drawn) [compound 14, 1-O-(α-D-galactopyranosyluronate)-2-(6-phenylhexanoyl)amino-octadecane-1,3,4-triol], the Kass in assay [1] (setting [6]) was 110000 ± 6000 M⁻¹ s⁻¹. Further, in assay [1] (SPR), the Kdiss came out at 0.00811 ± 0.0012 s⁻¹. Moreover, the Kd in assay [1] (setting [7]) was 75.3 ± 15.2 nM. In addition, the “cytokine secretion (INF-γ and IL-4)” value in the assay on mice [3] (serum) is reported as “abolishes all activity; also recorded: low cytokine release”.

In the case of “α-C-GalCer [compound 3, reference compound]”, the Th1/Th2 polarization entry with mice [3] (INF-γ versus IL-4) is given as “no polarization”. Moreover, the “IL-4 secretion (Th2 response)” value in the assay with mice [3] (serum, measured at 4h) is “strong Th2 response”. Also, the INF-γ secretion result in the assay with mice [3] (serum, measured at 16h) is reported as “superior INF-γ inducer”.
